Data taken from ChEMBL document CHEMBL2034933, “New quinazolinone-pyrimidine hybrids: synthesis, anti-inflammatory, and ulcerogenicity studies” (Eur J Med Chem, 2012).

Legend:
Rattus norvegicus [1] = test: Antiinflammatory activity in albino rat assessed as inhibition of carrageenan-induced paw edema at 100 mg/kg, po administered 1 hr prior to carrageenan-challenge measured after 0.5 hrs; assay type: functional
In short: (§1)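 Adult albino rats of both sexes (120–150 g), pre-hydrated with 3 ml water by gavage, five per group. Test agents suspended in distilled water with a few drops of Tween 80, given orally 1 h before sub-plantar injection of 50 µl 1% carrageenan into the right hind paw. Dial-gauge paw thickness taken at 0.5, 1, 2 and 3 h, with the left paw as reference. % inhibition = (Wc−Wt)/Wc × 100 against saline/Tween 80 controls.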

Rattus norvegicus [2] = test: Antiinflammatory activity in albino rat assessed as inhibition of carrageenan-induced paw edema at 100 mg/kg, po administered 1 hr prior to carrageenan-challenge measured after 1 hr; assay type: functional; in short: as §1
Rattus norvegicus [3] = test: Antiinflammatory activity in albino rat assessed as inhibition of carrageenan-induced paw edema at 100 mg/kg, po administered 1 hr prior to carrageenan-challenge measured after 2 hrs; assay type: functional; in short: as §1
Rattus norvegicus [4] = test: Antiinflammatory activity in albino rat assessed as inhibition of carrageenan-induced paw edema at 100 mg/kg, po administered 1 hr prior to carrageenan-challenge measured after 3 hrs; assay type: functional; in short: as §1
Rattus norvegicus [5] = test: Antiinflammatory activity in albino rat assessed as inhibition of carrageenan-induced paw edema at 50 mg/kg, po administered 1 hr prior to carrageenan-challenge measured after 3 hrs; assay type: functional; in short: as §1
Rattus norvegicus [6] = test: Antiinflammatory activity in albino rat assessed as inhibition of carrageenan-induced paw edema at 200 mg/kg, po administered 1 hr prior to carrageenan-challenge measured after 3 hrs; assay type: functional
In short: (§2)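 Carrageenan rat paw oedema (albino rats of both sexes, 120–150 g), oral dosing in Tween 80 suspension 1 h before 50 µl 1% carrageenan sub-plantar injection. Inhibition read at 3 h over a three-dose series (50, 100, 200 mg/kg for test agents; 20, 50, 100 mg/kg for diclofenac sodium). IC50 given in mg/kg and µmol/kg.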

Rattus norvegicus [7] = test: Antiinflammatory activity in po dosed albino rat assessed as inhibition of carrageenan-induced paw edema administered 1 hr prior to carrageenan-challenge measured after 3 hrs; assay type: functional, organism-based; in short: as §2
Rattus norvegicus [8] = test: Antiinflammatory activity in po dosed albino rat assessed as inhibition of carrageenan-induced paw edema administered 1 hr prior to carrageenan-challenge relative to diclophenac; assay type: functional
Rattus norvegicus [9] = test: Ulcerogenic activity in fasted albino rat assessed as ulcer index at 100 mg/kg po administered qd for 3 days measured on day 4; assay type: toxicity, organism-based; design: dose 100 mg/kg, route oral; conditions: in vivo, 72 h
In short: (§3)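 Albino rats of both sexes (120–150 g), five per group, fasted 20 h, then dosed orally in 1% Tween (test agents 100 mg/kg, celecoxib and diclofenac sodium 50 mg/kg). Feeding cycle: 2 h fast, 2 h feed, 20 h fast, repeated with doses on days 2 and 3. Ulcers scored 0–4. Ulcer index = %incidence/10 + mean ulcer number + mean severity.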

Ovis aries = species: Ovis aries; test: Selectivity ratio of IC50 for ovine COX2 to ovine COX1
In short: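 Ovine COX-1 and COX-2 inhibition measured with a commercial COX inhibitor screening kit following the Gierse et al. method. Selectivity expressed as the ratio IC50(COX-2)/IC50(COX-1).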

Rattus norvegicus [10] = test: Antiinflammatory activity in albino rat assessed as inhibition of carrageenan-induced paw edema at 50 mg/kg, po administered 1 hr prior to carrageenan-challenge measured after 0.5 hrs; assay type: functional; in short: as §1
Rattus norvegicus [11] = test: Antiinflammatory activity in albino rat assessed as inhibition of carrageenan-induced paw edema at 50 mg/kg, po administered 1 hr prior to carrageenan-challenge measured after 1 hr; assay type: functional; in short: as §1
Rattus norvegicus [12] = test: Antiinflammatory activity in albino rat assessed as inhibition of carrageenan-induced paw edema at 50 mg/kg, po administered 1 hr prior to carrageenan-challenge measured after 2 hrs; assay type: functional; in short: as §1
Rattus norvegicus [13] = test: Antiinflammatory activity in albino rat assessed as inhibition of carrageenan-induced paw edema at 20 mg/kg, po administered 1 hr prior to carrageenan-challenge measured after 3 hrs; assay type: functional; in short: as §2
Rattus norvegicus [14] = test: Ulcerogenic activity in fasted albino rat assessed as ulcer index at 50 mg/kg po administered qd for 3 days measured on day 4; assay type: toxicity, organism-based; design: dose 50 mg/kg, route oral; conditions: in vivo, 72 h; in short: as §3

Row | IC50 (Rattus norvegicus [7]) | Ratio IC50 (Ovis aries) | SMILES | inhibition in vivo at 100 mg/kg (Rattus norvegicus [1]) | inhibition in vivo at 100 mg/kg (Rattus norvegicus [2]) | inhibition in vivo at 100 mg/kg (Rattus norvegicus [3]) | inhibition in vivo at 100 mg/kg (Rattus norvegicus [4]) | inhibition in vivo at 50 mg/kg (Rattus norvegicus [5]) | inhibition in vivo at 200 mg/kg (Rattus norvegicus [6]) | inhibition (INH) (Rattus norvegicus [8]) | UI (Rattus norvegicus [9]) | inhibition in vivo at 50 mg/kg (Rattus norvegicus [10]) | inhibition in vivo at 50 mg/kg (Rattus norvegicus [11]) | inhibition in vivo at 50 mg/kg (Rattus norvegicus [12]) | inhibition in vivo at 20 mg/kg (Rattus norvegicus [13]) | UI (Rattus norvegicus [14])
1 | 81.31 mg/kg | 0.44 | N#Cc1c(Nc2ccccc2)nc(SCC(=O)Nn2c(COc3ccc(Cl)cc3Cl)nc3ccccc3c2=O)nc1-c1ccc(O)cc1 | 90.4% | 90.9% | 91.2% | 91.2% | 77.2% | 96.5% | >90% | 11.38 |  |  |  |  | 
2 | 45.01 mg/kg |  | O=C([O-])Cc1ccccc1Nc1c(Cl)cccc1Cl.[Na+] [DICLOFENAC SODIUM] |  |  |  | 91.2% | 87.3% |  |  |  | 76.9% | 83.6% | 87.7% | 42.2% | 17.02
3 |  |  | N#Cc1c(Nc2ccc(Cl)cc2)nc(SCC(=O)Nn2c(COc3ccc(Cl)cc3Cl)nc3ccccc3c2=O)nc1-c1ccc(O)cc1 | 65.4% | 72.7% | 77.2% | 79% |  |  |  | 12.08 |  |  |  |  | 
4 |  |  | N#Cc1c(Nc2ccc(O)cc2)nc(SCC(=O)Nn2c(COc3ccc(Cl)cc3Cl)nc3ccccc3c2=O)nc1-c1ccccc1 | 61.5% | 72.7% | 59.6% | 59.6% |  |  |  |  |  |  |  |  | 
5 |  |  | N#Cc1c(-c2ccc(O)cc2)nc(SCC(=O)Nn2c(COc3ccc(Cl)cc3Cl)nc3ccccc3c2=O)[nH]c1=O | 61.5% | 63.6% | 68.4% | 68.4% |  |  |  |  |  |  |  |  | 
6 |  |  | N#Cc1c(Cl)nc(SCC(=O)Nn2c(COc3ccc(Cl)cc3Cl)nc3ccccc3c2=O)nc1-c1ccccc1 | 53.9% | 60% | 66.7% | 68.4% |  |  |  |  |  |  |  |  | 
7 | 83.36 mg/kg | 0.4 | N#Cc1c(Nc2ccc(O)cc2)nc(SCC(=O)Nn2c(COc3ccc(Cl)cc3Cl)nc3ccccc3c2=O)nc1-c1ccc(Cl)cc1 | 71.2% | 90.9% | 91.2% | 91.2% | 61.4% | 96.5% | >90% | 14.43 |  |  |  |  | 
8 |  |  | N#Cc1c(Cl)nc(SCC(=O)Nn2c(COc3ccc(Cl)cc3Cl)nc3ccccc3c2=O)nc1-c1ccc(O)cc1 | 67.3% | 72.7% | 73.7% | 73.7% |  |  |  |  |  |  |  |  | 
9 |  |  | N#Cc1c(-c2ccc(Cl)cc2)nc(SCC(=O)Nn2c(COc3ccc(Cl)cc3Cl)nc3ccccc3c2=O)n(Cc2ccccc2)c1=O | 61.5% | 72.7% | 77.2% | 77.2% |  |  |  | 11.3 |  |  |  |  | 
10 |  |  | N#Cc1c(Nc2ccc(Cl)cc2)nc(SCC(=O)Nn2c(COc3ccc(Cl)cc3Cl)nc3ccccc3c2=O)nc1-c1ccccc1 | 51.9% | 54.5% | 57.9% | 59.6% |  |  |  |  |  |  |  |  | 
11 |  |  | O=C(CSc1nc(-c2ccccc2)c(C(=O)O)c(=O)[nH]1)Nn1c(COc2ccc(Cl)cc2Cl)nc2ccccc2c1=O | 61.5% | 69.1% | 68.4% | 64.9% |  |  |  |  |  |  |  |  | 
12 | 82.89 mg/kg | 0.62 | Cn1c(SCC(=O)Nn2c(COc3ccc(Cl)cc3Cl)nc3ccccc3c2=O)nc(-c2ccc(O)cc2)c(C#N)c1=O | 76.9% | 80% | 86% | 86% | 70.4% | 97.8% | >90% | 11.22 |  |  |  |  | 
13 |  |  | N#Cc1c(Nc2ccccc2)nc(SCC(=O)Nn2c(COc3ccc(Cl)cc3Cl)nc3ccccc3c2=O)nc1-c1ccccc1 | 71.2% | 77.3% | 78.1% | 78.1% |  |  |  | 13.26 |  |  |  |  | 
14 |  |  | Cn1c(SCC(=O)Nn2c(COc3ccc(Cl)cc3Cl)nc3ccccc3c2=O)nc(-c2ccccc2)c(C#N)c1=O | 51.9% | 54.5% | 59.6% | 59.6% |  |  |  |  |  |  |  |  | 
15 |  |  | O=C(CSc1nc(-c2ccc(Cl)cc2)c(C(=O)O)c(=O)[nH]1)Nn1c(COc2ccc(Cl)cc2Cl)nc2ccccc2c1=O | 51.9% | 58.2% | 61.4% | 61.4% |  |  |  |  |  |  |  |  | 
16 |  | 0.02 | Cc1ccc(-c2cc(C(F)(F)F)nn2-c2ccc(S(N)(=O)=O)cc2)cc1 [CELECOXIB] |  |  |  |  |  |  |  |  |  |  |  |  | 12.51
17 | 88.27 mg/kg | 7.3 | N#Cc1c(Nc2ccc(O)cc2)nc(SCC(=O)Nn2c(COc3ccc(Cl)cc3Cl)nc3ccccc3c2=O)nc1-c1ccc(O)cc1 | 80.8% | 86.4% | 86.8% | 86.8% | 56.1% | 91.2% | >90% | 14.22 |  |  |  |  | 
18 | 86.74 mg/kg | 20.6 | N#Cc1c(-c2ccccc2)nc(SCC(=O)Nn2c(COc3ccc(Cl)cc3Cl)nc3ccccc3c2=O)[nH]c1=O | 80.8% | 81.8% | 86% | 86% | 68.4% | 91.2% | >90% | 14.4 |  |  |  |  | 
19 |  |  | N#Cc1c(-c2ccc(O)cc2)nc(SCC(=O)Nn2c(COc3ccc(Cl)cc3Cl)nc3ccccc3c2=O)n(Cc2ccccc2)c1=O | 51.9% | 54.5% | 56.1% | 61.4% |  |  |  |  |  |  |  |  | 
20 |  |  | N#Cc1c(Nc2ccccc2)nc(SCC(=O)Nn2c(COc3ccc(Cl)cc3Cl)nc3ccccc3c2=O)nc1-c1ccc(Cl)cc1 | 36.5% | 43.6% | 50.9% | 56.1% |  |  |  |  |  |  |  |  | 
21 |  |  | N#Cc1c(Nc2ccc(Cl)cc2)nc(SCC(=O)Nn2c(COc3ccc(Cl)cc3Cl)nc3ccccc3c2=O)nc1-c1ccc(Cl)cc1 | 46.1% | 54.5% | 61.4% | 64.9% |  |  |  |  |  |  |  |  | 
22 |  |  | N#Cc1c(-c2ccccc2)nc(SCC(=O)Nn2c(COc3ccc(Cl)cc3Cl)nc3ccccc3c2=O)n(Cc2ccccc2)c1=O | 76% | 77.3% | 79% | 79% |  |  |  | 10.9 |  |  |  |  | 
23 |  |  | N#Cc1c(-c2ccc(Cl)cc2)nc(SCC(=O)Nn2c(COc3ccc(Cl)cc3Cl)nc3ccccc3c2=O)[nH]c1=O | 61.5% | 63.6% | 64.9% | 64.9% |  |  |  |  |  |  |  |  | 
24 |  |  | O=C(CSc1nc(-c2ccc(O)cc2)c(C(=O)O)c(=O)[nH]1)Nn1c(COc2ccc(Cl)cc2Cl)nc2ccccc2c1=O | 32.7% | 36.4% | 38.6% | 38.6% |  |  |  |  |  |  |  |  | 
25 |  |  | Cn1c(SCC(=O)Nn2c(COc3ccc(Cl)cc3Cl)nc3ccccc3c2=O)nc(-c2ccc(Cl)cc2)c(C#N)c1=O | 80.8% | 76.4% | 73.7% | 73.7% |  |  |  |  |  |  |  |  | 
26 |  |  | N#Cc1c(Cl)nc(SCC(=O)Nn2c(COc3ccc(Cl)cc3Cl)nc3ccccc3c2=O)nc1-c1ccc(Cl)cc1 | 61.5% | 63.6% | 68.4% | 68.4% |  |  |  |  |  |  |  |  | 
